# Source: ChEMBL document CHEMBL4028894, “Identification of a New Pyrazolo[1,5-a]quinazoline Ligand Highly Affine to γ-Aminobutyric Type A (GABAA) Receptor Subtype with Anxiolytic-Like and Antihyperalgesic Activity” (J Med Chem, 2017)
# pKi: −log10 of the molar value.
# Assays:
# Bos taurus = species on record: Bos taurus; experiment: Displacement of [3H]Ro15-1788 from GABAA receptor in bovine cerebral cortex membranes at 10 uM after 90 mins by liquid scintillation counting method relative to control; format: cell membranes; details: Membrane
# Summary of the method: (§1)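 Bovine cerebral cortex membranes in 50 mM tris-citrate pH 7.4, with displacement of specific [3H]flumazenil binding. Single-point screen at 10 μM gives % inhibition. Where inhibition exceeds 80%, at least six concentrations tested and Ki derived by iterative curve fitting and the Cheng-Prusoff equation. Five experiments, each in triplicate; mean ± SEM.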
# [1] = Displacement of [3H]Ro15-1788 from GABAA receptor in bovine cerebral cortex membranes after 90 mins by liquid scintillation counting method; format: cell membranes, Bos taurus, Membrane; summary of the method: as §1
# Mus musculus [2] = experiment: Anxiolytic-like activity in Swiss albino mouse assessed as persistent time in light box at 100 mg/kg, ip administered 40 mins prior to testing by light dark box test (131.9 +/- 6.5 secs); format: functional
# Rattus norvegicus [3] = experiment: Antihyperalgesic activity in Sprague-Dawley rat peripheral mononeuropathy model assessed as ipsilateral paw pressure at 10 mg/kg, po after 45 mins by analgesimeter (36.9 +/- 3.8 g); format: functional
# Rattus norvegicus [4] = experiment: Effect on pain threshold in contralateral paw in Sprague-Dawley rat peripheral mononeuropathy model at 30 mg/kg, po; format: ADME, organism-based; details: in vivo
# Mus musculus [5] = experiment: Antihyperalgesic activity in streptozotocin-induced Swiss albino mouse hyperalgesia model assessed as licking latency time at 30 mg/kg, po after 60 mins by hot plate test (reference value: 9.6 +/- 0.9 secs); format: functional
# Mus musculus [6] = experiment: (§2) Reversal of scopolamine-induced amnesic effect in Swiss albino mouse assessed as retention session latency time at 10 mg/kg, po administered 30 mins followed by establishment of training session and immediate addition of scopolamine post session by passive-avoidance test (reference value: 46.3 +/- 7.5 secs); format: functional
# Summary of the method: (§3)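 Male Swiss albino mice, 8 per group, step-through passive avoidance. Compound given p.o. in 1% carboxymethylcellulose 30 min before training. Scopolamine 1.5 mg/kg in saline given i.p. immediately after training. Punishment on entering the dark compartment is a fall into 10 °C water. Latencies measured at training and at retention 24 h later (max 120 s).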
# Mus musculus [7] = experiment: Anticonvulsant activity in Swiss albino mouse assessed as protection against subcutaneous pentylenetetrazole-induced seizures at 30 mg/kg, po administered 30 mins followed by pentylenetetrazole challenge measured over 30 mins relative to control; format: functional
# Summary of the method: (§4)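 Male Swiss albino mice, 6 per group. Compound given p.o. in 1% carboxymethylcellulose. Pentylenetetrazole 90 mg/kg in saline given s.c. 30 min later. Occurrence of clonic generalized convulsions noted over 30 min. Result expressed as % protection, with the vehicle group taken as 0%.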
# Mus musculus [8] = experiment: Antihyperalgesic activity in streptozotocin-induced Swiss albino mouse hyperalgesia model assessed as licking latency time at 30 mg/kg, po after 15 mins by hot plate test (reference value: 9.4 +/- 1.1 secs); format: functional
# Mus musculus [9] = experiment: Effect on licking latency time in Swiss albino mouse at 30 mg/kg, po after 15 mins by hot plate test (reference value: 18.3 +/- 1.1 secs); format: ADME, organism-based; details: in vivo, 0.25 h
# Mus musculus [10] = experiment: Effect on motor coordination in Swiss albino mouse at 30 mg/kg, po measured over 30 secs at 15 to 60 mins post drug administration by rota rod test; format: ADME, organism-based; details: in vivo
# Summary of the method: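 Male Swiss albino mice, 8 per group. Oral dose in 1% carboxymethylcellulose. Rota rod turning at 16 r.p.m. Falls from the rod counted over 30 s, measured before dosing and every 15 min up to 60 min after.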
# Rattus norvegicus [11] = experiment: Antihyperalgesic activity in Sprague-Dawley rat peripheral mononeuropathy model assessed as ipsilateral paw pressure at 10 mg/kg, po after 30 mins by analgesimeter (41.7 +/- 3.6 g); format: functional
# Mus musculus [12] = experiment: as §2, with “training” for “retention”, “30” for “10”, “15.9” for “46.3”, “3” for “7.5”; format: functional; summary of the method: as §3
# Mus musculus [13] = experiment: as §2, with “training” for “retention”, “15.9” for “46.3”, “3” for “7.5”; format: functional; summary of the method: as §3
# Mus musculus [14] = experiment: Anticonvulsant activity in Swiss albino mouse assessed as protection against subcutaneous pentylenetetrazole-induced seizures at 10 mg/kg, po administered 30 mins followed by pentylenetetrazole challenge measured over 30 mins relative to control; format: functional
# Summary of the method: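 Male Swiss albino mice (23-30 g), 6 per group. Test drug suspended in 1% carboxymethylcellulose, given orally 30 min before PTZ 90 mg/kg s.c. (saline). Clonic generalized convulsions recorded over 30 min. Result expressed as % protection versus vehicle-treated animals (0% protection).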
# Mus musculus [15] = experiment: as §2, with “30” for “10”; format: functional; summary of the method: as §3
# Mus musculus [16] = experiment: Anxiolytic-like activity in Swiss albino mouse assessed as persistent time in light box at 1 mg/kg, po administered 30 mins prior to testing by light dark box test (131.9 +/- 6.5 secs); format: functional
# Mus musculus [17] = experiment: Antihyperalgesic activity in streptozotocin-induced Swiss albino mouse hyperalgesia model assessed as licking latency time at 30 mg/kg, po after 45 mins by hot plate test (reference value: 10.9 +/- 0.8 secs); format: functional
# Mus musculus [18] = experiment: Amnesic effect in Swiss albino mouse assessed as training session latency time at 30 mg/kg, po administered 30 mins prior to testing by passive-avoidance test (reference value: 14.1 +/- 3.4 secs); format: ADME, organism-based; details: in vivo
# Rattus norvegicus [19] = experiment: Antihyperalgesic activity in Sprague-Dawley rat peripheral mononeuropathy model assessed as ipsilateral paw pressure at 10 mg/kg, po after 15 mins by analgesimeter (33.7 +/- 3.2 g); format: functional
# NSC = experiment: Cytotoxicity against human H9-derived neural stem cells assessed as effect on cell viability at 1 to 1000 nM after 72 hrs by MTS assay; format: cell-based; details: 1 µM
# Summary of the method: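 Neural stem cells derived from H9 were grown on polyornithine/laminin and differentiated for 7 days in serum-free Neurobasal with 2% B-27, 2 mM L-glutamine and 5 μM retinoic acid. Cells then exposed 72 h to 1 nM-1 μM compound. MTS absorbance read at 490, background subtracted, expressed as % of untreated cells. Three independent experiments, each in triplicate.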
# Mus musculus [20] = experiment: Anxiolytic-like activity in Swiss albino mouse assessed as persistent time in light box at 30 mg/kg, po administered 30 mins prior to testing by light dark box test (131.9 +/- 6.5 secs); format: functional
# Mus musculus [21] = experiment: Amnesic effect in Swiss albino mouse assessed as retention session latency time at 30 mg/kg, po administered 30 mins prior to testing by passive-avoidance test (reference value: 98.4 +/- 8.8 secs); format: ADME, organism-based; details: in vivo
# Mus musculus [22] = experiment: Anxiolytic-like activity in Swiss albino mouse assessed as persistent time in light box at 10 mg/kg, po administered 30 mins prior to testing by light dark box test (131.9 +/- 6.5 secs); format: functional
# Rattus norvegicus [23] = experiment: Antihyperalgesic activity in Sprague-Dawley rat peripheral mononeuropathy model assessed as ipsilateral paw pressure at 30 mg/kg, po after 30 mins by analgesimeter (41.7 +/- 3.6 g); format: functional
# Mus musculus [24] = experiment: Effect on licking latency time in Swiss albino mouse at 30 mg/kg, po after 30 mins by hot plate test (reference value: 18.8 +/- 1.2 secs); format: ADME, organism-based; details: in vivo, 0.5 h
# Rattus norvegicus [25] = experiment: Antihyperalgesic activity in Sprague-Dawley rat peripheral mononeuropathy model assessed as ipsilateral paw pressure at 30 mg/kg, po after 45 mins by analgesimeter (36.9 +/- 3.8 g); format: functional
# Mus musculus [26] = experiment: Antihyperalgesic activity in streptozotocin-induced Swiss albino mouse hyperalgesia model assessed as licking latency time at 30 mg/kg, po after 30 mins by hot plate test (reference value: 10.2 +/- 0.8 secs); format: functional
# Mus musculus [27] = experiment: Anticonvulsant activity in Swiss albino mouse assessed as protection against subcutaneous pentylenetetrazole-induced seizures at 100 mg/kg, po administered 30 mins followed by pentylenetetrazole challenge measured over 30 mins relative to control; format: functional; summary of the method: as §4
# Rattus norvegicus [28] = experiment: Antihyperalgesic activity in Sprague-Dawley rat peripheral mononeuropathy model assessed as ipsilateral paw pressure at 30 mg/kg, po after 15 mins by analgesimeter (33.7 +/- 3.2 g); format: functional
# Mus musculus [29] = experiment: Anxiolytic-like activity in Swiss albino mouse assessed as persistent time in light box at 30 mg/kg, po administered 30 mins prior to testing in presence of GABAA receptor antagonist flumazenil by light dark box test (131.9 +/- 6.5 secs); format: functional
# Mus musculus [30] = experiment: Effect on explorative activity in Swiss albino mouse at 30 mg/kg, po measured over 5 mins by […] test; format: ADME, organism-based; details: in vivo
# Summary of the method: (§5)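 Male Swiss albino mice, 8 per group, hole-board: a 40 cm square with 16 holes. Compound given 30 min before the test. Each mouse explores freely for 5 min. Photobeam counts across quadrants give locomotor activity; photocells in the holes give the number of hole inspections.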
# Mus musculus [31] = experiment: Effect on spontaneous motility in Swiss albino mouse at 30 mg/kg, po measured over 5 mins by […] test; format: ADME, organism-based; details: in vivo; summary of the method: as §5
# Mus musculus [32] = experiment: Effect on licking latency time in Swiss albino mouse at 30 mg/kg, po after 45 mins by hot plate test (reference value: 18 +/- 0.9 secs); format: ADME, organism-based; details: in vivo, 0.75 h
# Mus musculus [33] = experiment: Effect on licking latency time in Swiss albino mouse at 30 mg/kg, po after 60 mins by hot plate test (reference value: 17.9 +/- 1.1 secs); format: ADME, organism-based; details: in vivo, 1 h
structure (smiles),measurement,setting,value
COc1ccc2cnc3c(C(=O)OC(C)C)cnn3c2c1,inhibition,Bos taurus,> 80%
same,pKi,[1],7.01
COc1ccc2c(c1)-n1ncc(C(=O)OCc3ccccc3OC)c1NC2,inhibition,Bos taurus,> 80%
same,pKi,[1],7.80
COc1ccc2cnc3c(C(=O)OCc4ccco4)cnn3c2c1,inhibition,Bos taurus,> 80%
same,pKi,[1],7.82
CCOC(=O)c1cnn2c1ncc1ccc(OC)cc12,inhibition,Bos taurus,> 80%
same,pKi,[1],6.99
CCOC(=O)c1ncn2c1CN(C)C(=O)c1cc(F)ccc1-2 [FLUMAZENIL],Time,Mus musculus [2],127.5 s
COc1ccc2cnc3c(C(=O)OCc4ccccc4OC)cnn3c2c1,Activity,Rattus norvegicus [3],36.9 g
same,Activity,Rattus norvegicus [4],Non-Toxic
same,Time,Mus musculus [5],11.2 s
same,Time,Mus musculus [6],53.1 s
same,Activity,Mus musculus [7],10%
same,Time,Mus musculus [8],16.6 s
same,Time,Mus musculus [9],17.3 s
same,Activity,Mus musculus [10],Non-Toxic
same,Activity,Rattus norvegicus [11],41.7 g
same,Time,Mus musculus [12],17.52 s
same,Time,Mus musculus [13],17.5 s
same,Activity,Mus musculus [14],0%
same,Time,Mus musculus [15],60.4 s
same,Time,Mus musculus [16],133.1 s
same,Time,Mus musculus [17],13.1 s
same,inhibition,Bos taurus,> 80%
same,Time,Mus musculus [18],16.5 s
same,Activity,Rattus norvegicus [19],39.8 g
same,Activity,NSC,Non-Toxic
same,Time,Mus musculus [20],165.7 s
same,Time,Mus musculus [21],105.6 s
same,Time,Mus musculus [22],169.6 s
same,Activity,Rattus norvegicus [23],41.7 g
same,Time,Mus musculus [24],17.2 s
same,pKi,[1],9.57
same,Activity,Rattus norvegicus [25],35.9 g
same,Time,Mus musculus [26],15.5 s
same,Activity,Mus musculus [27],10%
same,Activity,Rattus norvegicus [28],52.4 g
same,Time,Mus musculus [29],136.4 s
same,Activity,Mus musculus [30],Non-Toxic
same,Activity,Mus musculus [31],Non-Toxic
same,Time,Mus musculus [32],18.4 s
same,Time,Mus musculus [33],17.5 s
N#Cc1cnn2c1ncc1ccccc12,inhibition,Bos taurus,27%
COCCOc1ccc2cnc3c(C#N)cnn3c2c1,inhibition,Bos taurus,53%
COc1ccc2cnc3c(C(=O)OCc4ccccc4)cnn3c2c1,inhibition,Bos taurus,> 80%
same,pKi,[1],7.72
